The target in assay [1] is Neuronal acetylcholine receptor subunit alpha-7 (Rattus norvegicus, UniProt Q05941). Nature of the assay: Inhibition of [3H]-MLA binding to Nicotinic acetylcholine receptor alpha-7 in rat brain membranes; NA= Not active. It counts as cell membranes. The procedure, abridged: (§1)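 Rat whole brain minus cortex and cerebellum, homogenized in HEPES buffer (pH 7.5), washed by repeated 25,000g spins with one 37 °C 10-min incubation, stored at −70 °C. Membranes ([…]) incubated 60 min at room temperature with 3 nM radioligand plus analogue ([…]) in HEPES assay buffer with 50 mM Tris. Nonspecific binding defined with […] MLA, respectively. PEI-soaked GF/B filtration. Four independent experiments.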
Sequence of Neuronal acetylcholine receptor subunit alpha-7 (Q05941 whole entry): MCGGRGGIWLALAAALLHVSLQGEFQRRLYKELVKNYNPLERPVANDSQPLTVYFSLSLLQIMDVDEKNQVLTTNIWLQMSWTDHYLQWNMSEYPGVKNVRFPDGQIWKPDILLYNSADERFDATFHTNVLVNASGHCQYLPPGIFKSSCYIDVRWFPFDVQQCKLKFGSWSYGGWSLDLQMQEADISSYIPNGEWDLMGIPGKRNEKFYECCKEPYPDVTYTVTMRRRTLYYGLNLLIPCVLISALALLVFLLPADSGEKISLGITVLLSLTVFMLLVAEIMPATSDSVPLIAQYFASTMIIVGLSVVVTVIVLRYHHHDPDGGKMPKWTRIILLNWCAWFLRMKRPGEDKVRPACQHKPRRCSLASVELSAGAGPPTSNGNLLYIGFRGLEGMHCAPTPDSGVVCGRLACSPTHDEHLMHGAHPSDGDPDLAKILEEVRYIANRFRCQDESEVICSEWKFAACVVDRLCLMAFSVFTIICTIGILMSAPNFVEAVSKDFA

The species named for assay [2] is Rattus norvegicus. As to the kind of experiment: Inhibitory activity against nAChR mediated nicotine-evoked [3H]DA overflow using rat striatal slices. Format: functional, organism-based. The procedure, abridged: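 Rat striatal slices preincubated in oxygenated Krebs' buffer (pH 7.4) at 34 °C, loaded with [³H]DA during the last 30 min of the 60-min incubation. Slices then superfused at 34 °C with buffer containing nomifensine and pargyline. Nicotine-evoked overflow was normalized to slice tritium content, using a repeated-measures design.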

In assay [3] the target is T1, Neuronal acetylcholine receptor; alpha4/beta2 (Rattus norvegicus, UniProt P09483+P12390). As to the kind of experiment: Inhibition of [3H]nicotine binding to Nicotinic acetylcholine receptor alpha4-beta2 in rat brain membranes. Format: cell membranes. The procedure, abridged: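 Rat whole-brain membranes (cortex and cerebellum removed), washed by repeated centrifugation and stored at −70 °C. Incubated with 3 nM [³H]nicotine and a range of analogue concentrations in pH 7.5 HEPES-based buffer with Tris, 60 min at room temperature. Nonspecific binding defined with nicotine. Filtration on PEI-soaked GF/B filters, scintillation counting. Ki is the mean of four independent experiments with standard error.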
T1 sequence (P09483 whole entry): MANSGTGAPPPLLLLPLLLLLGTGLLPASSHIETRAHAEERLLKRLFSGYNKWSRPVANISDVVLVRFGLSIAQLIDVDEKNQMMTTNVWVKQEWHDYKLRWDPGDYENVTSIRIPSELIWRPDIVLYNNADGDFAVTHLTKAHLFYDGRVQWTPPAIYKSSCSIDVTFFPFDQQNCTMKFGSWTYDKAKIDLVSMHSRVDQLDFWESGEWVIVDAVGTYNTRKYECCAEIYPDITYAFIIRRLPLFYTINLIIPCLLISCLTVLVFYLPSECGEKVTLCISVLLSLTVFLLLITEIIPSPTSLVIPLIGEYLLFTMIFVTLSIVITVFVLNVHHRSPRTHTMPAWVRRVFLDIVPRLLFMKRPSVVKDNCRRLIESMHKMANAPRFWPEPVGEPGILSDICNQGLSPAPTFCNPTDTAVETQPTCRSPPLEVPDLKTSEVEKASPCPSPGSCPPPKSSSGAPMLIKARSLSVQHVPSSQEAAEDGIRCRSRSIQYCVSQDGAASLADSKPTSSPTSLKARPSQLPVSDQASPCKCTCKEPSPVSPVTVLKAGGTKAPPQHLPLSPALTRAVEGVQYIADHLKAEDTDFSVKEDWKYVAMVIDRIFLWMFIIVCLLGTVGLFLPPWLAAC
T1 sequence (P12390 whole entry): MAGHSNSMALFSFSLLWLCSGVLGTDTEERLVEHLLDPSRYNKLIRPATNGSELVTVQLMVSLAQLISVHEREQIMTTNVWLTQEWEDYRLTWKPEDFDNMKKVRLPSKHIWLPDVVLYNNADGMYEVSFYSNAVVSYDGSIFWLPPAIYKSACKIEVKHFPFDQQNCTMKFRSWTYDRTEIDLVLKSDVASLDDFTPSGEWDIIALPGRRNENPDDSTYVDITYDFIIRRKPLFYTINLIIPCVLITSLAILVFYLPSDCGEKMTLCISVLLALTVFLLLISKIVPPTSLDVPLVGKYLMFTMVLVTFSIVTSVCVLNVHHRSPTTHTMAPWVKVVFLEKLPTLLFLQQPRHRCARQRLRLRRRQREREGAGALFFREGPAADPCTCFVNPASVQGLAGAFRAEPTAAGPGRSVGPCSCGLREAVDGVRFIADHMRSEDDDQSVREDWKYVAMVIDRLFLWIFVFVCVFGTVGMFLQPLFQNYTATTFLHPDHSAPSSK

Assay [4] concerns the target T1, Neuronal acetylcholine receptor; alpha4/beta2. Nature of the assay: Inhibition of [3H]nicotine binding to Nicotinic acetylcholine receptor alpha4-beta2 in rat brain membranes; NA= Not active. Format: cell membranes. The method in brief: as §1
Assay [5] is filed under the species Rattus norvegicus. Nature of the assay: Inhibitory activity against nAChR mediated nicotine-evoked [3H]DA overflow using rat striatal slices; Not determined. It counts as functional, organism-based. The method in brief:
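Rat striatal slices (4–6 mg) preincubated 60 min in oxygenated Krebs' buffer, pH 7.4, at 34 °C, […] [³H]DA (final) over the last 30 min. Slices then superfused at 1 mL/min, 34 °C, with nomifensine and pargyline present. Fractional release normalized to slice total tritium. Intrinsic and inhibitory activity measured on slices from the same rat. Means of 3–6 experiments.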

With `CCCCCCCCCC[n+]1cccc(C)c1.[I-]`, the Ki entry was “Not Active” in assay [1] and 26000 nM in assay [3]. The same compound yielded an IC50 in the assay filed under Rattus norvegicus [2] of 300 nM.

For the compound `Cc1ccc[n+](CCCCCCCCC[n+]2cccc(C)c2)c1.[Br-].[Br-]`, in assay [1], the Ki result is on record as “Not Active”.

On to `Cc1ccc[n+](CCCCCC[n+]2cccc(C)c2)c1.[I-].[I-]`, for which the Ki entry in assay [4] and in assay [1] was “Not Active” in each case. The same compound yielded an IC50 in the assay filed under Rattus norvegicus [2] of 1660 nM.

Consider `Cc1ccc[n+](CCCCCCCC[n+]2cccc(C)c2)c1.[I-].[I-]`, for which the Ki result in assay [4] and in assay [1] was “Not Active” each time. Further, the IC50 in the assay filed under Rattus norvegicus [5] worked out at 10 nM.

With `CCCCCCCCCCC[n+]1cccc(C)c1.[I-]`, the Ki entry in assay [4] and in assay [1] was “Not Active” each time.

On to `Cc1ccc[n+](CCCCCCCCCCC[n+]2cccc(C)c2)c1.[Br-].[Br-]`, for which the Ki entry in assay [1] was “Not Active”. This compound also came in with an IC50 in the assay listed under Rattus norvegicus [2] of 610 nM.

For `Cc1ccc[n+](CCCCCCCCCC[n+]2cccc(C)c2)c1.[I-].[I-]`, the Ki entry in assay [4] and in assay [1] was “Not Active” each time. The IC50 in the assay listed under Rattus norvegicus [2] was determined as 30 nM.

In the case of `Cc1ccc[n+](CCCCCCCCCCCC[n+]2cccc(C)c2)c1.[Br-].[Br-]`, the Ki entry in assay [1] is given as “Not Active”. Moreover, in the assay listed under Rattus norvegicus [2], the IC50 was 5 nM.

Take `CCCCCCCCCCCC[n+]1cccc(C)c1.[I-]`: the Ki result in assay [4] and in assay [1] was “Not Active” in each case. In the assay filed under Rattus norvegicus [2], this compound registered an IC50 of 30 nM.

For `CCCCCCCCC[n+]1cccc(C)c1.[I-]`, the Ki entry in assay [1] was “Not Active”; in assay [3], 62000 nM.

For `CCCCCCCC[n+]1cccc(C)c1.[I-]`, the Ki entry in assay [4] and in assay [1] was “Not Active” each time. In the assay listed under Rattus norvegicus [2], this compound came in with an IC50 of 1000 nM.

The record behind these values is ChEMBL document CHEMBL1137969, “Subtype-selective nicotinic receptor antagonists: potential as tobacco use cessation agents” (Bioorg Med Chem Lett, 2004).
